An excerpt weighted towards active compounds, which were near 4.7% of everything screened.
HTR2A ag = agonists of mouse serotonin 5-HT2A receptor (HTR2A); CHO-K1 mHTR2A beta-arrestin complementation, luminescence; percent of 30 µM serotonin response; activation, % at 7.6 µM; 360,000 compounds, 0.66% hits; AID 624169;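 active means activation above a run cutoff, the mean activation of all tested compounds plus 3 SD, cut at about 14% in these data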
Target sequence (P35363 whole entry, looked up): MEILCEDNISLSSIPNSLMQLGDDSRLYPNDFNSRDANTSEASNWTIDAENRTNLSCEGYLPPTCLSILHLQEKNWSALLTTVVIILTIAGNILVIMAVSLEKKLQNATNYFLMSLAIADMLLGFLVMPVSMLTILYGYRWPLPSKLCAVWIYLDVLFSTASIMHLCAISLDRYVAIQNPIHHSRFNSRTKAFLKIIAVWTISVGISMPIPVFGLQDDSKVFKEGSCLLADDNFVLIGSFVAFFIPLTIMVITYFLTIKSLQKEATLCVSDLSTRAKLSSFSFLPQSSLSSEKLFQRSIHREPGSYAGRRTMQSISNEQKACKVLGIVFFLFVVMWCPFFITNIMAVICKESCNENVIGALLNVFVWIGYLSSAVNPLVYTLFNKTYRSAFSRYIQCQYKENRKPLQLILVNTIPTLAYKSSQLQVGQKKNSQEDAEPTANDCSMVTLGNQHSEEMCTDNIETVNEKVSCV
MC4R antag cAMP = blocks human MC4R cAMP signaling. MC4R-expressing cells, MTII-stimulated cAMP, LANCE TR-FRET. inhibition, % at 6.5 µM. 360,000 compounds, 0.48% hits;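 active means inhibition above its plate's cutoff, the mean of tested wells on that plate plus 3 SD, cut at about 29% in these data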
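Material – human MC4R-expressing U2OS cells · Repeats – no replicates · Detection – TR-FRET with Eu-cAMP and labeled anti-cAMP, 671 nm · Times – compound 30 min, challenge 1 h, detection 1 h · Compound – single nominal compound dose of 6.5 µM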
MC4R ag barr = activates human MC4R beta-arrestin recruitment | AID 540308 | U2OS MC4R beta-arrestin complementation, luminescence; percent of melanotan II response, DMSO zero | activation, % at 8.9 µM | 360,000 compounds, 0.98% hits;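 active means activation above a per-plate cutoff, the mean activation of sample wells on that plate plus 3 SD, cut at about 8% in these data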
AHR act = human AHR activation. P35869. AHR-responsive luciferase reporter cells, luminescence. activation, % at 5 µM. 320,000 compounds, 2.5% hits. AID 2796; in the data active means activation above about 47%
GAA850 FXN act = activators of GAA850 frataxin (FXN) promoter; activation, % at 6 µM; 360,000 compounds, 0.56% hits; HEK293 lucGAA850 FXN promoter luciferase reporter, 24 h; percent of 10 µM SAHA response;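 active means activation above the average of all compounds screened plus 3 SD, cutoff fixed separately per campaign, cut at about 7.5% in these data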
Hits are given with their value; - = inactive; . = no result given.

SMILES	HTR2A ag	MC4R antag cAMP	MC4R ag barr	AHR act	GAA850 FXN act
Cc1ccc(C(=O)Nc2ccc(OCc3ccccc3)cc2)cc1[N+](=O)[O-]	-	-	9.5	-	-
COc1cccc(C(=O)Nc2cc(C(F)(F)F)ccc2Cl)c1	-	-	-	60	-
Cc1csc(NC(=O)c2cnc3ccccc3n2)n1	-	-	-	57	-
CN1CCN(C2=C(Cl)C(=O)N(c3ccc(Cl)cc3)C2=O)CC1	16	-	-	-	-
COc1ccc(C=NNc2nc3ccccc3s2)cc1	-	-	9.1	.	-
COCc1c(C(=O)Nc2ccc(Cl)cc2F)oc2ccccc12	-	-	-	71	-
Cc1cccc(N2CCN(C(=O)c3ccc4c(c3)NC(=O)C(CSCc3cccc(F)c3)N4)CC2C)c1 (centres undefined)	-	-	-	-	-
COc1cccc(-c2nc(CS(=O)(=O)CC(=O)N3CCN(c4ccccn4)CC3)c(C)o2)c1	-	-	-	57	-
O=c1[nH]c(C2CCN(S(=O)(=O)c3ccccc3F)CC2)nc2c1nnn2Cc1ccc2c(c1)OCCO2	-	-	-	-	-
COc1ccc(C2NCCc3c2[nH]c2ccccc32)cc1COc1ccc(F)cc1 (centres undefined)	-	-	24	-	-
COc1cccc(/C=N/Nc2nc3ccccc3[nH]2)c1OC	-	-	-	-	-
O=C(N/N=C/c1cccc2ccccc12)c1cccnc1	-	-	-	53	-
COc1ccc(CSCC(=O)Nc2ccccc2)cc1[N+](=O)[O-]	-	-	-	-	-
CCC(Sc1nncn1C)C(=O)Nc1nnc(-c2ccccc2Cl)s1 (centres undefined)	-	-	-	51.8	-
O=[N+]([O-])c1ccccc1-c1cc(-c2cc(Cl)ccc2O)n[nH]1	-	-	-	-	-
Cc1ccc2nsnc2c1NC(=O)c1ccc(-c2cc(Cl)ccc2Cl)o1	-	-	-	-	-
Cc1cccc(NC(=O)Nc2cccc(F)c2)n1	-	-	-	-	-
CCCNC(=O)Cn1c(-c2ccc(F)cc2)cc(C(=O)OCC)c1C	-	-	8.3	-	-
CC(C)c1ccc(CNCCCSc2ncccn2)cc1	-	-	-	-	-
CNc1cc(-c2cccc(N(C)C)c2)ncn1	-	-	-	.	-
CC(=O)Nc1cccc(-c2nc3ccccc3[nH]2)c1	-	-	-	47	-
O=C(O)c1ccc(-c2ccc(/C=c3/sc4nc5ccccc5n4c3=O)o2)cc1Cl	-	-	-	-	-
NC(Cc1ccccc1)c1csc(Nc2ccc(C(=O)c3ccccc3)cc2)n1 (centres undefined)	-	-	-	.	-
OCCc1c[nH]c2ccccc12	-	-	-	-	-
O=C(Cc1c(F)cccc1Cl)NNC(=O)Nc1ccc2c(c1)OCO2	-	-	-	52.9	-
SMILES	HTR2A ag	MC4R antag cAMP	MC4R ag barr	AHR act	GAA850 FXN act
CCOc1ccc(NC(=O)c2cc(OC)nc3ccccc23)cc1	-	-	-	65	-
Cc1cc(NC(=O)c2cc(-c3ccc(C)c(C)c3)nc3ccccc23)no1	-	-	-	58	-
CCOc1ccccc1NC(=O)CC1Nc2cc(C)c(C)cc2NC1=O (centres undefined)	-	-	-	-	-
Cc1ccc(NC(=O)C2CCCN(c3ncccn3)C2)c(C)c1 (centres undefined)	-	-	-	-	-
Cc1ccc(C(=O)Nc2ccc3cn[nH]c3c2)cc1S(=O)(=O)N1CCCCC1	-	-	-	55.0	-
C(=N\Nc1nc2ccccc2s1)/c1ccccn1	.	.	.	-	.
CCCCCCCCN1C(=O)[C@H](CC(=O)N2CCN(C(=O)C3CC3)CC2)C[C@@]2(C(=O)OC)CC(C)(C)CC=C12	-	.	.	.	.
CCOc1ccc(S(=O)(=O)NCc2ccccn2)cc1NC(=O)c1ccccc1F	-	-	-	-	-
CCOC(=O)c1c(NC(=O)C2CC2)sc2c1CC(C)(C)OC2	-	-	-	-	-
CCOC(=O)c1ccc(-n2cnc(-c3ccc([N+](=O)[O-])cc3)c2)cc1	-	.	.	.	.
Oc1ccccc1-c1cc(-c2ccco2)[nH]n1	-	-	-	-	-
CN1CCN(c2ccccc2NC(=O)COc2ccc(Cl)cc2)CC1	-	-	-	-	-
CCC(=O)N/C(N)=N/c1nc(C)c2cc(C)c(C)cc2n1	-	-	-	50.4	-
CCOc1ccc(-c2nnn(CC(=O)NCc3ccc4c(c3)OCO4)n2)cc1	-	-	9.3	-	-
COc1ccccc1C(=O)Nc1ccccc1SC	-	-	-	55	-
COc1ccc(OCc2cc(C(=O)N3CCC(OC)CC3)no2)c2ccccc12	-	-	-	51	-
CC(C)(C)c1cc[n+](/C(C(=S)Nc2ccccc2F)=C(/[O-])c2ccc3c(c2)OCCO3)cc1	-	-	-	-	-
COc1cc(OC)cc(-c2sc3ccc(OC)cc3c2C#CCO)c1	-	-	-	49	-
Fc1cccc(CNCc2ccc3c(c2)OCO3)c1	-	-	-	-	-
COc1ccc(C(=O)NC(=S)Nc2ccc(S(=O)(=O)Nc3cc(OC)ncn3)cc2)cc1	-	-	-	-	-
N#Cc1c(C(F)(F)F)cc(-c2ccc(Cl)c(Cl)c2)nc1SCCN1CCOCC1	-	-	-	65	-
Oc1ccccc1-c1nnc(-c2ccc(C(F)(F)F)cc2)o1	-	-	-	52	-
CC(=O)[C@H]1[C@H]([C@H](O)[C@H](O)CO)O[C@](O)(C(=O)O)C[C@@H]1O	-	-	-	-	-
C#CCSc1nnc(-c2c[nH]c3ccccc23)n1C	-	-	-	49	-
Cc1cc(Br)ccc1NC(=O)c1ccc(-n2cncn2)c([N+](=O)[O-])c1	-	-	-	66	-
Cc1ccc(S(=O)(=O)N2CC3(O)CN(C(=O)OC(C)C)N(C(=O)OC(C)C)CC3(OC(=O)NCc3ccco3)C2)cc1 (centres undefined)	-	-	-	.	-
COCCOc1ccc(C(F)(F)F)cc1NC(=O)c1ccc(C(F)(F)F)cc1	-	-	-	70	-
CCOC(=O)c1[nH]c2ccccc2c1NC(=S)Nc1cccc(C)c1C	-	-	-	56	-
Cn1c(=O)n(CCOc2ccccc2Cl)c2ccccc21	-	-	-	59	-

Screens: PubChem, The Scripps Research Institute Molecular Screening Center
